Assay results as given in ChEMBL document CHEMBL2429791, “Preparation of asymmetric urea derivatives that target prostate-specific membrane antigen for SPECT imaging” (J Med Chem, 2013).

Test system: Lung
Assay: Biodistribution in lung of C.B.-17/Icr +/+ Jcl mouse xenografted with human LNCAP and PC3 cells at 25.9 MBq, iv after 3 hrs
Type: ADME, organism-based
Conditions: in vivo
Outline: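 Radioiodinated (¹²⁵I) tracer given by tail-vein injection to mice bearing LNCaP (left shoulder) and PC-3 (right shoulder) xenografts, 22–24 g, grown to about 5–10 mm. Groups of n=4 were decapitated at 2 min, 30 min, 1 h, 3 h or 6 h. Tissues were weighed and counted, and uptake was expressed as %ID/g (mean ± SD).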

- Drug uptake: 1.2 % ID/g
SMILES: O=C(O)CC[C@H](NC(=O)N[C@@H](CSC1CC(=O)N(CCCC[C@H](NC(=O)CNC(=O)c2cccc([125I])c2)C(=O)O)C1=O)C(=O)O)C(=O)O (stereo partly specified)
